Here are results for 24 compounds from ChEMBL document CHEMBL1132296, “Anticonvulsant and sodium channel-blocking properties of novel 10,11-dihydro-5H-dibenz[b,f]azepine-5-carboxamide derivatives” (J Med Chem, 1999).

A value given as a limit tells only on which side of the number the result lay.

The species named for test [1] is Rattus norvegicus. The experiment in a line: Compound was tested for anticonvulsant activity against MES-induced seizures in rat. Set-up: concentration or dose not given beside the values.
The subject of test [2] is Rattus norvegicus. The experiment in a line: Compound was tested intraperitoneally for anticonvulsant activity by rotarod test. It counts as functional. To be noted: ip. The method in brief: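 Rats trained to stay 3 min on a 5-cm rod rotating at 6 rpm. Next day, compound ip in DMSO (2 mL/kg), placed on rod 15 min later at 6 rpm. Deficit = failure to hold equilibrium 1 min in each of three trials. 5–8 rats/group; TD50 from logistic fit.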
On the technique in general: Falling from the rotarod earlier than controls is read as motor impairment.

Test [3] relates to Rattus norvegicus. The experiment in a line: Compound was tested intraperitoneally for anticonvulsant activity against MES-induced seizures in rat by MES test. Type of test: functional. As to conditions: ip. The essentials: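 Intraperitoneal dosing to rats, MES given at t_max. Corneal electrodes after oxibuprocaine eye drops; abolition of hindleg tonic extensor component as endpoint. 5–8 rats/group; ED50 from logistic equation fit.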

Test [4] has as its system Rattus norvegicus. The experiment in a line: t max for anticonvulsant activity was tested in rats intraperitoneally. Type of test: functional, organism-based.
Test [5] deals with T1, Sodium channel alpha subunits; brain (Types I, II, III) (Rattus norvegicus) (UniProt P04775+P04774+P08104). The experiment in a line: Percent inhibition of 22Na+ uptake by voltage sensitive sodium channel of rat cortical synaptosomes at 100 uM. Type of test: functional, subcellular.
T1 sequence (P04775 whole entry, looked up, other chains not shown): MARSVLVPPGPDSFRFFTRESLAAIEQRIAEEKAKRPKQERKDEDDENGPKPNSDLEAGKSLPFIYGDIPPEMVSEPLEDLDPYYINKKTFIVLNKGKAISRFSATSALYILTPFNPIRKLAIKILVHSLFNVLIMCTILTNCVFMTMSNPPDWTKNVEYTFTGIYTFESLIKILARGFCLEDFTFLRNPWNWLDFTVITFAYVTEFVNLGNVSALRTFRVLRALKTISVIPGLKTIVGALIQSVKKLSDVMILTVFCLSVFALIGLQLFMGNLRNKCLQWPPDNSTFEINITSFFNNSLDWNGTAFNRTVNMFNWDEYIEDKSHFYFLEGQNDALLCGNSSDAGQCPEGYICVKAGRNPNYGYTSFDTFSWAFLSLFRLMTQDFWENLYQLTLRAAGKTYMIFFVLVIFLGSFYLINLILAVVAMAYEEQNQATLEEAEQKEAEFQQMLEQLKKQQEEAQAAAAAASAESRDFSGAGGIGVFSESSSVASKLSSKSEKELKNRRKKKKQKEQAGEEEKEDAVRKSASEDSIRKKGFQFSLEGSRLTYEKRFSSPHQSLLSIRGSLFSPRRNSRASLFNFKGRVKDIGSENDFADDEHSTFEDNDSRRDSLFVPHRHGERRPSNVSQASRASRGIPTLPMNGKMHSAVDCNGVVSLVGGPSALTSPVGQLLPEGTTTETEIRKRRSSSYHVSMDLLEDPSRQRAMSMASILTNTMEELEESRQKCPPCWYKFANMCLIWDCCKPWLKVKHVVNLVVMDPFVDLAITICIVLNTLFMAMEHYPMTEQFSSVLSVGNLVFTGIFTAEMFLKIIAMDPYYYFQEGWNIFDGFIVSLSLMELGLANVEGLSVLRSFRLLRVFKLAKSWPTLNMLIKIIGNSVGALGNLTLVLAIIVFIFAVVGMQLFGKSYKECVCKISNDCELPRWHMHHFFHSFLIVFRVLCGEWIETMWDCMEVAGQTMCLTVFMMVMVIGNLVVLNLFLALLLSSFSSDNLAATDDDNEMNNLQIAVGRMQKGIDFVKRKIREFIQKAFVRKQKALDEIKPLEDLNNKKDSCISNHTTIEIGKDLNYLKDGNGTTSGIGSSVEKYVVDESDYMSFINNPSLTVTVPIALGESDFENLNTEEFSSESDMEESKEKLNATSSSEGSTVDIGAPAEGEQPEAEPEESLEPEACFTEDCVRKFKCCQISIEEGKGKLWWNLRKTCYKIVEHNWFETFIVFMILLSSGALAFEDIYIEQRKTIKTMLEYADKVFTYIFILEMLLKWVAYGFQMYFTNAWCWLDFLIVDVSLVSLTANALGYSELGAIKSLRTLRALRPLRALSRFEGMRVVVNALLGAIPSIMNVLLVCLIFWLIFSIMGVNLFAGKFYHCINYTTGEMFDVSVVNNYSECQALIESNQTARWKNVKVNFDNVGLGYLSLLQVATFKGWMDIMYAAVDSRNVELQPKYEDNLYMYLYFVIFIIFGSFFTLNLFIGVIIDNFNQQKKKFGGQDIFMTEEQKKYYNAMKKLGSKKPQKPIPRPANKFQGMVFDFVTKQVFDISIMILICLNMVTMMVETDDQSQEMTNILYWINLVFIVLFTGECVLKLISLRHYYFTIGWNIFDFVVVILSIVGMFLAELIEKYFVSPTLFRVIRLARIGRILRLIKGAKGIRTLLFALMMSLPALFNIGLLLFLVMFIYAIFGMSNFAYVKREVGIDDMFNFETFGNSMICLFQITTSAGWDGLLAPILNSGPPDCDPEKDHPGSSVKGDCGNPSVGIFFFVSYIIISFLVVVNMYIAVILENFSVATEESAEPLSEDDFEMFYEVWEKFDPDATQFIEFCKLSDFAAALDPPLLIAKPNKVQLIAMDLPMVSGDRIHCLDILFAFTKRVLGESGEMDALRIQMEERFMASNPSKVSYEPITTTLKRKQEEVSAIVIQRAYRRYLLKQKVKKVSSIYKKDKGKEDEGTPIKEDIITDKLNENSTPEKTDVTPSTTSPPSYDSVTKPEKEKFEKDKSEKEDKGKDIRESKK
T1 sequence (P08104 whole entry, looked up, other chains not shown): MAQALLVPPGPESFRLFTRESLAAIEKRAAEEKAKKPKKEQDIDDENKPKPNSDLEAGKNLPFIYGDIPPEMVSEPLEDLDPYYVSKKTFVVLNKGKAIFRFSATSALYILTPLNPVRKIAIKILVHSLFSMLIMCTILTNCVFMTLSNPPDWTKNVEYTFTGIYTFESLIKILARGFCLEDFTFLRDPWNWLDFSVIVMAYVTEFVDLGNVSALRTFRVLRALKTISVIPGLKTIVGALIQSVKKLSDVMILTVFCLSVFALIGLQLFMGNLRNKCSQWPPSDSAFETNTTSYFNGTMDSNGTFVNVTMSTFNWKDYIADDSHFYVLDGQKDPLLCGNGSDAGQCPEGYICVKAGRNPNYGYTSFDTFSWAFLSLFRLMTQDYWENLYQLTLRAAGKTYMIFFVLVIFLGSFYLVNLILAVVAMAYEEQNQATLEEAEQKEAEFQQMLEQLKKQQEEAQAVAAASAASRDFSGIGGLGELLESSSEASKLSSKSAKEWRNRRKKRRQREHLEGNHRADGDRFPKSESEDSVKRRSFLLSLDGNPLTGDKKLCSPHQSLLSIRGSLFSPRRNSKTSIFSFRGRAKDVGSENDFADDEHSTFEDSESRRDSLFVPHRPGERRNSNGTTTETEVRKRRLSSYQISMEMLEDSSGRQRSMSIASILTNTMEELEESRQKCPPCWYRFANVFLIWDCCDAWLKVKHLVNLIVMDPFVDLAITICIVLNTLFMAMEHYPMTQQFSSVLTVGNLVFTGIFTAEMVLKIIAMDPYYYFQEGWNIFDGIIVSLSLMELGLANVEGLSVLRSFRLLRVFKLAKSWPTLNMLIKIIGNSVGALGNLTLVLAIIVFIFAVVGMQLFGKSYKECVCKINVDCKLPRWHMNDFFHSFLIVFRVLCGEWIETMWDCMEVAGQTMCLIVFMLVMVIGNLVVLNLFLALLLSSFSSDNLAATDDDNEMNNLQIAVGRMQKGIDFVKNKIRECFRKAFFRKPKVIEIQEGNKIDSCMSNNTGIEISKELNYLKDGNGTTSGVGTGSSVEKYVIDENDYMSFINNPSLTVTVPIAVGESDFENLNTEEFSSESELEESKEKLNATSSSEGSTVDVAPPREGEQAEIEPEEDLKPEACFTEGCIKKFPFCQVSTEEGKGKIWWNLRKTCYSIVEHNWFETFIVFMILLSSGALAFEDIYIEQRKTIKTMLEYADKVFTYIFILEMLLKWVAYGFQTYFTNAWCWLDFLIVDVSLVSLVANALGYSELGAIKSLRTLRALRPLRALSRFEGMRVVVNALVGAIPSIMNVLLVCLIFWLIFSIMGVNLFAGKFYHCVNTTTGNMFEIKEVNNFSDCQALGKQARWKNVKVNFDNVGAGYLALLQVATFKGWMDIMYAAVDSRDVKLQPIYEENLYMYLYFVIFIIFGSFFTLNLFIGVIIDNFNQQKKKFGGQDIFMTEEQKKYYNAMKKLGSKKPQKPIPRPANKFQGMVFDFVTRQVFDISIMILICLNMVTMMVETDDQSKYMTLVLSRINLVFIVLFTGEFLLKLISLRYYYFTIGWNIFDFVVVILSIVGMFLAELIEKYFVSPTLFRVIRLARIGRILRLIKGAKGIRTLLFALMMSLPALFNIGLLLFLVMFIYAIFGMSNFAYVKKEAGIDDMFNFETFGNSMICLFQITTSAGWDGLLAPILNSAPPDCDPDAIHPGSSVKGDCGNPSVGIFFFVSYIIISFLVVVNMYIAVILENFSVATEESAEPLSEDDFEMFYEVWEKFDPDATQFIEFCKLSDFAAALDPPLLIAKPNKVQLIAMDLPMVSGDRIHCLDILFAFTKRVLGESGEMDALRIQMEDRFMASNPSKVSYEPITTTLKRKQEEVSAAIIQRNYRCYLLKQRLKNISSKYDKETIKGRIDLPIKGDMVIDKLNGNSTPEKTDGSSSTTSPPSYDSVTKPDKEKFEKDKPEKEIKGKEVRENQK
Test [6] is filed under the species Rattus norvegicus. The experiment in a line: Protective index value of the compound, given by gastric tube (TD50/ED50). It counts as functional, Stomach. The method in brief:
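Ratio TD50/ED50 from oral (gastric tube) rotarod and MES tests in rats at t_max. Both values come from logistic fits, 5–8 rats/group.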

The subject of test [7] is Rattus norvegicus. The experiment in a line: Protective index value of the compound, given by intraperitoneally (TD50/ED50). Type of test: functional. The essentials: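 Ratio TD50/ED50 from intraperitoneal rotarod and MES tests in rats. Both values come from logistic fits, 5–8 rats/group.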
Test [8] relates to Rattus norvegicus. The experiment in a line: Compound was tested for anticonvulsant activity administered by gastric tube in rat by rotarod test. Type of test: functional.
Test [9] concerns the target T1, Sodium channel alpha subunits; brain (Types I, II, III) (Rattus norvegicus). Description: Percent inhibition of 22Na+ uptake by voltage sensitive sodium channel of rat cortical synaptosomes at 30 uM. It counts as functional, subcellular.
Test [10] addresses Sodium channel alpha subunits; brain (Types I, II, III) (Rattus norvegicus, UniProt P04775+P04774+P08104). The experiment in a line: Displacement of [3H]BTX from voltage-gated sodium channel of rat cortical synaptosomes. It counts as subcellular.
For test [11], the target named is T1, Sodium channel alpha subunits; brain (Types I, II, III) (Rattus norvegicus). Description: Percent inhibition of 22Na+ uptake by voltage sensitive sodium channel of rat cortical synaptosomes at 300 uM. It counts as functional, subcellular.
Test [12] deals with Rattus norvegicus. Description: Compound was tested for anticonvulsant activity administered by gastric tube in rat by MES test. It counts as functional. The essentials:
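Rats, oral by gastric tube, tested at t_max. Rats were pre-screened in a first MES session through corneal electrodes after oxibuprocaine eye drops, and only typical tonic–clonic convulsers were kept. Next day, compound or vehicle, then MES sessions 2 or 4 h and 6, 8 or 12 h post-dose. Endpoint was abolition of hindleg tonic extension. 5–8 rats/group; ED50 from logistic fit.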

The test system of test [13] is Rattus norvegicus. The experiment in a line: t max was for the anticonvulsant effect was tested in rats administered by gastric tube; t max. To be noted: Stomach. It counts as functional, organism-based.
Test [14] addresses T1, Sodium channel alpha subunits; brain (Types I, II, III) (Rattus norvegicus). To be noted: 300 uM.

For `NC(=O)N1c2ccccc2CC(OC(=O)CBr)c2ccccc21` (centres undefined), the Protection in the test filed under Rattus norvegicus [1] was 15.1%.
One may read the TD50 as the dose at which the toxic effect under study appears in half of the subjects. One may read the ED50 as the dose that gives a 50% effect, or the effect in half of the subjects. Take `NC(=O)N1c2ccccc2C[C@H](O)c2ccccc21` [ESLICARBAZEPINE]: in the test with Rattus norvegicus [2], the TD50 worked out at 96.6 mg/kg. For the same compound, in the test with Rattus norvegicus [3], it took a dose of 17.1 mg/kg to reach the 50% effect level (ED50). Also, the Tmax in the test with Rattus norvegicus [4] is 30 min.
The term inhibition denotes the change of the read-out against control, counted positive when it falls. The IC50 is the concentration that gives 50% inhibition. For `CC(=O)O[C@H]1Cc2ccccc2N(C(N)=O)c2ccccc21` [ESLICARBAZEPINE ACETATE], the inhibition in [5] came out at 73.4%; in test [9] it was 52.6%; in test [11], 95.6%. Further, the Protective index was found to be 76.3 in the test listed under Rattus norvegicus [6] and 12.5 in the test with Rattus norvegicus [7]. Moreover, the results for the TD50 with Rattus norvegicus [8] and with Rattus norvegicus [2] were 359 mg/kg and 78.6 mg/kg, respectively. This compound yielded a half-inhibitory concentration (IC50) in test [10] of 138 µM. Moreover, the figures for the 50% effective dose (ED50) with Rattus norvegicus [12] and with Rattus norvegicus [3] were 4.7 mg/kg and 6.3 mg/kg, respectively. Besides, the Protection in the test filed under Rattus norvegicus [1] was found to be 100%. Moreover, the Tmax with Rattus norvegicus [13] came to 120 min; with Rattus norvegicus [4] it was 15 min.
Take `CCCC(=O)OC1Cc2ccccc2N(C(N)=O)c2ccccc21` (centres undefined): in the test filed under Rattus norvegicus [1], the Protection was 34.2%.
Still for that read-out and setting: the figure for `NC(=O)N1c2ccccc2CC(OC(=O)c2ccccc2)c2ccccc21` (centres undefined) is 17.2%; for `CCC(=O)OC1Cc2ccccc2N(C(N)=O)c2ccccc21` (centres undefined) it is 40.6%.
For `CC(=O)OC1Cc2ccccc2N(C(N)=O)c2ccccc21` (centres undefined), the inhibition stood at 61.8% in [5], 42.2% in test [9] and 82.1% in [11]. The Protective index in the test filed under Rattus norvegicus [6] came out at 31.7; with Rattus norvegicus [7], 9.9. The figures for the TD50 in the test on Rattus norvegicus [8] and in the test on Rattus norvegicus [2] were 428 mg/kg and 130 mg/kg, respectively. In test [10], this compound had an IC50 of 141 µM. The 50% effective dose (ED50) in the test on Rattus norvegicus [12] came out at 13.5 mg/kg; in the test with Rattus norvegicus [3], 13.1 mg/kg. Moreover, in the test listed under Rattus norvegicus [1], the Protection turned out to be 54.4%. The values for the Tmax in the test on Rattus norvegicus [13] and in the test with Rattus norvegicus [4] were 120 min and 5 min, respectively.
Turning to `NC(=O)N1c2ccccc2CC(OC(=O)Cc2ccc([N+](=O)[O-])cc2)c2ccccc21` (centres undefined), the Protection in the test listed under Rattus norvegicus [1] worked out at 13.8%.
On the same count and under the same terms, in the case of `CC(Cl)C(=O)OC1Cc2ccccc2N(C(N)=O)c2ccccc21` (centres undefined) it was 3.9%.
`NC(=O)N1c2ccccc2C=Cc2ccccc21` [CARBAMAZEPINE]: the inhibition in [5] came to 44.3%; in test [9], 22.6%; in test [11] it was 64.8%. Further, the TD50 in the test with Rattus norvegicus [8] was 251 mg/kg; in the test with Rattus norvegicus [2], 27.4 mg/kg. Besides, the IC50 in test [10] came to 210 µM. The values for the ED50 with Rattus norvegicus [12] and with Rattus norvegicus [3] were 5.4 mg/kg and 3.4 mg/kg, respectively. The Tmax in the test on Rattus norvegicus [13] is 120 min; in the test with Rattus norvegicus [4], 15 min.
Consider `CC(=O)O[C@@H]1Cc2ccccc2N(C(N)=O)c2ccccc21`, for which the inhibition in test [5] was found to be 57.7%; in test [9], 17.9%; in test [11], 73.2%. Further, the figures for the Protective index in the test listed under Rattus norvegicus [6] and with Rattus norvegicus [7] were over 91.7 and 7.5, respectively. Besides, the values for the TD50 with Rattus norvegicus [8] and in the test with Rattus norvegicus [2] were over 1000 mg/kg and 135 mg/kg, respectively. The compound further registered an IC50 in [10] of 113 µM. The 50% effective dose (ED50) was determined as 10.9 mg/kg in the test on Rattus norvegicus [12] and 18 mg/kg with Rattus norvegicus [3]. In the test filed under Rattus norvegicus [1], the Protection amounted to 5.9%. In addition, the figures for the Tmax with Rattus norvegicus [13] and in the test with Rattus norvegicus [4] were 480 min and 60 min, respectively.
For `CCCC(CC)C(=O)OC1Cc2ccccc2N(C(N)=O)c2ccccc21` (centres undefined), the Protection in the test filed under Rattus norvegicus [1] is -12.8%.
Still for that read-out and setting: the figure for `CC(C)(C)C(=O)OC1Cc2ccccc2N(C(N)=O)c2ccccc21` (centres undefined) is 6.5%; for `CCCCCCCCCCCCCCCCCC(=O)OC1Cc2ccccc2N(C(N)=O)c2ccccc21` (centres undefined) it is 0.8%.
Regarding `NC(=O)N1c2ccccc2CC(O)c2ccccc21` (centres undefined) [LICARBAZEPINE], in the test with Rattus norvegicus [2], the TD50 worked out at 89.3 mg/kg. Also, the ED50 in the test on Rattus norvegicus [3] was determined as 14.6 mg/kg. Also, the Tmax in the test on Rattus norvegicus [4] amounted to 15 min.
Take `CC(=O)Oc1ccccc1C(=O)OC1Cc2ccccc2N(C(N)=O)c2ccccc21` (centres undefined): the Protection in the test filed under Rattus norvegicus [1] came out at 10.2%.
Still for that read-out and setting: the figure for `CCOC(=O)OC1Cc2ccccc2N(C(N)=O)c2ccccc21` (centres undefined) is 18.3%; for `NC(=O)N1c2ccccc2CC(OC=O)c2ccccc21` (centres undefined) it is 32.1%; for `COc1ccc(CC(=O)OC2Cc3ccccc3N(C(N)=O)c3ccccc32)cc1` (centres undefined) it is 8.1%.
Turning to `NC(=O)N1c2ccccc2CC(=O)c2ccccc21` [OXCARBAZEPINE], the inhibition came out at 50.2% in test [5], 31.2% in test [9] and 76.2% in test [14]. Further, the values for the TD50 with Rattus norvegicus [8] and in the test on Rattus norvegicus [2] were over 1000 mg/kg and 40.1 mg/kg, respectively. In test [10], this compound displayed a half-inhibitory concentration (IC50) of 161 µM. In addition, the median effective dose (ED50) in the test on Rattus norvegicus [12] was found to be 10 mg/kg; in the test with Rattus norvegicus [3], 6.1 mg/kg. The Tmax worked out at 120 min with Rattus norvegicus [13] and 5 min in the test on Rattus norvegicus [4].
In the case of `NC(=O)N1c2ccccc2C[C@@H](O)c2ccccc21`, in the test on Rattus norvegicus [2], the TD50 came out at 97.4 mg/kg. In the test on Rattus norvegicus [3], this compound returned an ED50 of 17.9 mg/kg. Further, the Tmax in the test on Rattus norvegicus [4] was found to be 30 min.
`NC(=O)N1c2ccccc2CC(OC(=O)c2cccnc2)c2ccccc21` (centres undefined): the Protection in the test listed under Rattus norvegicus [1] amounted to 32.8%.
On the same count and under the same terms, the figure for `NC(=O)N1c2ccccc2CC(OC(=O)CCl)c2ccccc21` (centres undefined) is 0.5%; for `CCCC(CCC)C(=O)OC1Cc2ccccc2N(C(N)=O)c2ccccc21` (centres undefined) it is 0.2%.
